# Experimental data: ChEMBL document CHEMBL4311975, “Exploration of the antibiotic potentiating activity of indolglyoxylpolyamines” (Eur J Med Chem, 2019)
# Assays:
# Escherichia coli = experiment: Antibacterial activity against Escherichia coli ATCC 25922 assessed as growth inhibition incubated for 18 hrs by broth dilution method; assay type: functional; conditions: ATCC 25922, 18 h
# In short: (§1)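 Broth microdilution following CA-SFM recommendations. Inoculum was 10^5 CFU in Mueller-Hinton broth with two-fold serial drug dilutions. Plates were incubated 18 h at 37 °C. MIC was the lowest concentration giving complete inhibition of visible growth. Values are means, n = 3.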
# Acinetobacter baumannii [1] = experiment: Antibacterial activity against Acinetobacter baumannii AYE assessed as growth inhibition; assay type: functional
# Staphylococcus aureus = experiment: Antibacterial activity against Staphylococcus aureus ATCC 25923 assessed as growth inhibition incubated for 18 hrs by broth dilution method; assay type: functional; conditions: ATCC 25923, 18 h; in short: as §1
# [2] = system: Staphylococcus intermedius; experiment: Antibacterial activity against Staphylococcus intermedius 1051997 assessed as growth inhibition incubated for 18 hrs by broth dilution method; assay type: functional; conditions: Staphylococcus intermedius, 1051997, 18 h; in short: as §1
# Klebsiella pneumoniae [3] = experiment: Antibacterial activity against Klebsiella pneumoniae ATCC 13443 assessed as growth inhibition; assay type: functional
# Pseudomonas aeruginosa [4] = experiment: Antibacterial activity against Pseudomonas aeruginosa ATCC 27853 assessed as growth inhibition incubated for 18 hrs by broth dilution method; assay type: functional; conditions: ATCC 27853, 18 h; in short: as §1
# Klebsiella pneumoniae [5] = experiment: Antibacterial activity against Klebsiella pneumoniae ATCC 700603 assessed as growth inhibition incubated for 18 hrs by resazurin dye based assay; assay type: functional; conditions: Klebsiella pneumoniae, 700603, 18 h
# In short: (§2)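 Overnight cultures were diluted 40-fold in MHB and grown 1.5–2 h at 37 °C to mid-log phase. Cells were added at 5×10^5 CFU/mL final to two-fold compound dilutions (0.008–32 μg/mL final), in duplicate, for 18 h at 37 °C. Resazurin (0.001% final) was added for 2 h and MIC read by eye. Means, n = 2.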
# Pseudomonas aeruginosa [6] = experiment: Potentiation of doxycycline-induced antibacterial activity against Pseudomonas aeruginosa ATCC 27853 assessed as concentration required to restore 2 ug/ml doxycycline activity measured after 18 hrs; assay type: functional
# In short: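 Inoculum was 5×10^5 CFU in MHB with two-fold serial dilutions of adjuvant plus fixed doxycycline at 2 μg/mL. […] Repeated independently in triplicate.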
# [7] = Cytotoxicity against human HEK293 cells measured after 20 hrs by resazurin dye based fluorescence assay; assay type: cell-based
# In short: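 HEK293 cells, 5,000/well in DMEM with 10% FBS, were exposed to compound for 20 h at 37 °C, 5% CO2. Resazurin (100 μM final) was added for 3 h, then fluorescence read at ex 560/em 590. Signal was normalised to tamoxifen (74 μg/mL, 0%) and untreated growth (100%), and CC50 came from dose-response fitting. Top dose 32 μg/mL. Means, n = 2.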
# Acinetobacter baumannii [8] = experiment: Antibacterial activity against Acinetobacter baumannii ATCC 19606 assessed as growth inhibition incubated for 18 hrs by resazurin dye based assay; assay type: functional; conditions: ATCC 19606 = CIP 70.34 = JCM 6841, 18 h; in short: as §2
# Cryptococcus neoformans = experiment: Antifungal activity against Cryptococcus neoformans ATCC 208821 assessed as growth inhibition incubated for 36 hrs by resazurin dye based assay; assay type: functional; conditions: ATCC 208821, 36 h
# In short: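 Cryptococcus was grown 3 days on YPD agar at 30 °C, suspended, and diluted in YNB broth to 2.5×10^3 CFU/mL. Cells were exposed to 0.008–32 μg/mL compound (final), in duplicate, for 36 h at 35 °C without shaking. Resazurin (0.006% final) was added for a further 3 h. MIC was read from absorbance at OD570–600. Means, n = 2.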
# [9] = Hemolytic activity against Sprague-Dawley rat RBC assessed as release of hemoglobin at 50 uM incubated for 1 hr relative to control; assay type: ADME, cell-based, Erythrocyte; conditions: red blood cells (erythrocytes), read-out: Activity
# In short: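 Fresh Sprague-Dawley rat erythrocytes were washed in saline and resuspended at 2% v/v. Cells were incubated with compound in DMSO/PBS for 1 h at 37 °C, then centrifuged at 200 g, and supernatant absorbance read at 540 nm. Results were normalised to DMSO/PBS (0%) and 0.1% Triton X-100 (100%). Single-point testing used 50 μM; HC50 came from 10-point curves. Means of three experiments.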
# L6 = experiment: Cytotoxicity against rat L6 cells measured after 72 hrs by alamar blue assay; assay type: cell-based; conditions: L6, 72 h
# In short: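 Rat L6 myoblasts, 4×10^4/well in RPMI 1640 with L-glutamine and 10% FBS, received seven 3-fold dilutions (90 to 0.123 μg/mL) for 72 h. Alamar Blue was added for 2 h and fluorescence read at ex 536/em 588 nm. Podophyllotoxin served as reference. Means, n = 2.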
# Candida albicans = experiment: Antifungal activity against Candida albicans ATCC 90028 assessed as growth inhibition incubated for 36 hrs by resazurin dye based assay; assay type: functional; conditions: ATCC 90028, 36 h
# In short: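 Yeast was grown 3 days on YPD agar at 30 °C. Colonies were suspended and diluted in YNB broth to 2.5×10^3 CFU/mL, then added to two-fold compound dilutions (0.008–32 μg/mL final), in duplicate. Plates stood 36 h at 35 °C without shaking. Means, n = 2.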
MIC (Escherichia coli) [µM],MIC (Acinetobacter baumannii [1]) [µM],MIC (Staphylococcus aureus) [µM],MIC [2] [µM],MIC (Klebsiella pneumoniae [3]) [µM],MIC (Pseudomonas aeruginosa [4]) [µM],MIC (Klebsiella pneumoniae [5]) [µM],MIC (Acinetobacter baumannii [8]) [µM],MIC (Cryptococcus neoformans) [µM],MIC (Candida albicans) [µM],Compound,Activity (Pseudomonas aeruginosa [6]) [µM],CC50 at 20 h [7] [µM],"hemolysis at 1 h, 50 µM [9] [%]",IC50 (L6) [µM]
> 200,> 200,1.5 to 3,3 to 6,50,> 200,–,–,–,–,O=C(N[C@H](CO)[C@H](O)c1ccc([N+](=O)[O-])cc1)C(Cl)Cl [CHLORAMPHENICOL],–,–,–,–
> 200,200,–,–,> 200,> 200,–,–,–,–,CC[C@H]1OC(=O)[C@H](C)[C@@H](O[C@H]2C[C@@](C)(OC)[C@@H](O)[C@H](C)O2)[C@H](C)[C@@H](O[C@@H]2O[C@H](C)C[C@H](N(C)C)[C@H]2O)[C@](C)(O)C[C@@H](C)C(=O)[C@H](C)[C@@H](O)[C@]1(C)O [ERYTHROMYCIN],–,–,–,–
200,–,25,50,–,200,> 39.6,> 39.6,9.9,> 39.6,O=C(NCCCNCCCCNCCCNC(=O)C(=O)c1c[nH]c2ccc(F)cc12)C(=O)c1c[nH]c2ccc(F)cc12.O=C(O)C(F)(F)F.O=C(O)C(F)(F)F,12.5,> 39.6,0,71.1
100,–,> 70,35,–,140,> 55.1,> 55.1,> 55.1,> 55.1,O=C(NCCCNCCCCNCCCNC(=O)C(=O)c1c[nH]c2cccc(F)c12)C(=O)c1c[nH]c2cccc(F)c12,35,> 55,0.3,167
25,12.5,–,–,25,90,–,–,–,–,C[C@H]1c2cccc(O)c2C(=O)C2=C(O)[C@]3(O)C(=O)C(C(N)=O)=C(O)[C@@H](N(C)C)[C@@H]3[C@@H](O)[C@@H]21 [DOXYCYCLINE],–,–,–,–
200,–,100,25,–,> 200,> 38.9,> 38.9,38.9,> 38.9,N#Cc1ccc2c(C(=O)C(=O)NCCCNCCCCNCCCNC(=O)C(=O)c3c[nH]c4cc(C#N)ccc34)c[nH]c2c1.O=C(O)C(F)(F)F.O=C(O)C(F)(F)F,50,> 38.9,0,46.9

Compound,MIC (Escherichia coli) [µM],MIC (Acinetobacter baumannii [1]) [µM],MIC (Staphylococcus aureus) [µM],MIC [2] [µM],MIC (Klebsiella pneumoniae [3]) [µM],MIC (Pseudomonas aeruginosa [4]) [µM],MIC (Klebsiella pneumoniae [5]) [µM],MIC (Acinetobacter baumannii [8]) [µM],MIC (Cryptococcus neoformans) [µM],MIC (Candida albicans) [µM],Activity (Pseudomonas aeruginosa [6]) [µM],CC50 at 20 h [7] [µM],"hemolysis at 1 h, 50 µM [9] [%]",IC50 (L6) [µM]
CCn1cc(C(=O)O)c(=O)c2ccc(C)nc21 [NALIDIXIC ACID],> 200,> 200,–,–,100,> 200,–,–,–,–,–,–,–,–
